The record followed here is ChEMBL document CHEMBL4024768, “Discovery and Optimization of Thiazolidinyl and Pyrrolidinyl Derivatives as Inhaled PDE4 Inhibitors for Respiratory Diseases” (J Med Chem, 2017).

As usually defined, the Papp B→A is how fast a substance crosses the layer from the basolateral side. As usually defined, the Papp A→B is the apparent permeability from the apical to the basolateral side of a cell layer. In general, IC50 refers to the midpoint of a concentration-inhibition curve.

The first data set in a line: Apparent permeability across basolateral to apical side in human Caco2 cells at 10 uM after 2 hrs by LC-MS/MS analysis. The conditions noted are these: Caco-2. Type of data set: ADME, cell-based.
Take `Cn1cnc(S(=O)(=O)N2CCS[C@H]2C(=O)O[C@@H](Cc2c(Cl)c[n+]([O-])cc2Cl)c2ccc(OC(F)F)c(OCC3CC3)c2)c1`: the Papp B→A at 2 h, 10 µM stood at 3.95 ×10⁻⁶ cm/s.

As to `CN(C)C(=O)c1cccc(S(=O)(=O)N2CCCC[C@H]2C(=O)O[C@@H](Cc2c(Cl)c[n+]([O-])cc2Cl)c2ccc(OC(F)F)c(OCC3CC3)c2)c1` (relative stereo), the apparent permeability from basolateral to apical (Papp B→A) at 2 h, 10 µM is 73.4 ×10⁻⁶ cm/s.

`COc1ccc(S(=O)(=O)N2CCS[C@H]2C(=O)O[C@@H](Cc2c(Cl)c[n+]([O-])cc2Cl)c2ccc(OC(F)F)c(OCC3CC3)c2)cc1OC` (relative stereo): the Papp B→A at 2 h, 10 µM stood at 0.82 ×10⁻⁶ cm/s.

A further data set in a line: Protein binding in human plasma at 5 uM after 5 hrs by LC-MS/MS analysis. Type of data set: ADME, cell-free. As to conditions: read-out: PPB (converted).
Consider `Cn1cnc(S(=O)(=O)N2CCS[C@H]2C(=O)O[C@@H](Cc2c(Cl)c[n+]([O-])cc2Cl)c2ccc(OC(F)F)c(OCC3CC3)c2)c1`, for which the fraction unbound at 5 h, 5 µM was 0.015.

Take `CN(C)C(=O)c1cccc(S(=O)(=O)N2CCCC[C@H]2C(=O)O[C@@H](Cc2c(Cl)c[n+]([O-])cc2Cl)c2ccc(OC(F)F)c(OCC3CC3)c2)c1` (relative stereo): the fraction unbound at 5 h, 5 µM is 0.0012.

`COc1ccc(S(=O)(=O)N2CCS[C@H]2C(=O)O[C@@H](Cc2c(Cl)c[n+]([O-])cc2Cl)c2ccc(OC(F)F)c(OCC3CC3)c2)cc1OC` (relative stereo): the fraction unbound at 5 h, 5 µM was 0.004.

Another data set is described as follows: Intrinsic clearance in human liver microsomes at 1 uM measured after 60 mins in presence NADPH by LC-MS/MS analysis. The class given is ADME, microsome. The conditions noted are these: read-out: CLH. The method, boiled down: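 Compound at 1 μM with human liver microsomes (0.8 mg protein/mL) in Dulbecco's buffer pH 7.4, 1 mM NADPH, 37 °C, in duplicate. Sampled at 0, 5, 10, 20, 30 and 60 min, quenched with ice-cold acetonitrile, and unchanged compound measured by LC−MS/MS. No-NADPH controls; midazolam (1 μM) as phase I control.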
(In general: Microsomes from liver hold many membrane-bound enzymes, among them those of drug oxidation.)
`Cn1cnc(S(=O)(=O)N2CCS[C@H]2C(=O)O[C@@H](Cc2c(Cl)c[n+]([O-])cc2Cl)c2ccc(OC(F)F)c(OCC3CC3)c2)c1`: the microsomal CLint at 1 µM is 281 µL/min/mg.

Take `CN(C)C(=O)c1cccc(S(=O)(=O)N2CCCC[C@H]2C(=O)O[C@@H](Cc2c(Cl)c[n+]([O-])cc2Cl)c2ccc(OC(F)F)c(OCC3CC3)c2)c1` (relative stereo): the microsomal CLint at 1 µM was 363 µL/min/mg.

As for `COc1ccc(S(=O)(=O)N2CCS[C@H]2C(=O)O[C@@H](Cc2c(Cl)c[n+]([O-])cc2Cl)c2ccc(OC(F)F)c(OCC3CC3)c2)cc1OC` (relative stereo), the microsomal CLint at 1 µM was 200 µL/min/mg.

A further data set is described as follows: Intrinsic clearance in human hepatocytes assessed per million cells at 1 uM measured after 90 mins by LC-MS/MS analysis. Type of data set: ADME, cell-based, Hepatocyte. The conditions noted are these: read-out: CLH. The method, boiled down: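 Compound at 1 μM with hepatocytes (1 million cells/mL) in Leibovitz L-15 at 37 °C, in duplicate. Sampled at 0, 10, 20, 30, 60 and 90 min, quenched with ice-cold acetonitrile, centrifuged, and unchanged compound measured by LC−MS/MS. Included 7-ethoxycoumarin and 7-hydroxycoumarin activity controls and cell-free medium controls.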
For the compound `Cn1cnc(S(=O)(=O)N2CCS[C@H]2C(=O)O[C@@H](Cc2c(Cl)c[n+]([O-])cc2Cl)c2ccc(OC(F)F)c(OCC3CC3)c2)c1`, the hepatocyte CLint at 1 µM came out at 66.9 µL/min/1e6 cells.

On to `CN(C)C(=O)c1cccc(S(=O)(=O)N2CCCC[C@H]2C(=O)O[C@@H](Cc2c(Cl)c[n+]([O-])cc2Cl)c2ccc(OC(F)F)c(OCC3CC3)c2)c1` (relative stereo), for which the hepatocyte CLint at 1 µM came out at 64.6 µL/min/1e6 cells.

Take `COc1ccc(S(=O)(=O)N2CCS[C@H]2C(=O)O[C@@H](Cc2c(Cl)c[n+]([O-])cc2Cl)c2ccc(OC(F)F)c(OCC3CC3)c2)cc1OC` (relative stereo): the hepatocyte CLint at 1 µM was 53.8 µL/min/1e6 cells.

Another data set is described as follows: Apparent permeability across apical to basolateral side in human Caco2 cells at 10 uM after 2 hrs by LC-MS/MS analysis. The class given is ADME, cell-based. The conditions noted are these: Caco-2. On the technique in general: Caco-2 cells form a polarised layer with tight junctions and transporters.
As for `Cn1cnc(S(=O)(=O)N2CCS[C@H]2C(=O)O[C@@H](Cc2c(Cl)c[n+]([O-])cc2Cl)c2ccc(OC(F)F)c(OCC3CC3)c2)c1`, the Papp A→B at 2 h, 10 µM was 0.22 ×10⁻⁶ cm/s.

Turning to `CN(C)C(=O)c1cccc(S(=O)(=O)N2CCCC[C@H]2C(=O)O[C@@H](Cc2c(Cl)c[n+]([O-])cc2Cl)c2ccc(OC(F)F)c(OCC3CC3)c2)c1` (relative stereo), the apparent permeability from apical to basolateral (Papp A→B) at 2 h, 10 µM came to 21.7 ×10⁻⁶ cm/s.

`COc1ccc(S(=O)(=O)N2CCS[C@H]2C(=O)O[C@@H](Cc2c(Cl)c[n+]([O-])cc2Cl)c2ccc(OC(F)F)c(OCC3CC3)c2)cc1OC` (relative stereo): the Papp A→B at 2 h, 10 µM amounted to 0.25 ×10⁻⁶ cm/s.

A short description of the next data set: Inhibition of PDE4 in human PBMC assessed as reduction in LPS-induced TNFalpha release after 18 hrs by quantitative ELISA.
Settings: not given
A general note: In an ELISA, binding on a coated surface is turned into a signal by an enzyme label.
In the case of `O=C(O[C@@H](Cc1c(Cl)c[n+]([O-])cc1Cl)c1ccc(OC(F)F)c(OCC2CC2)c1)[C@@H]1SCCN1S(=O)(=O)c1cccnc1` (relative stereo), the IC50 is 0.07 nM.

Regarding `Cn1cnc(S(=O)(=O)N2CCS[C@H]2C(=O)O[C@@H](Cc2c(Cl)c[n+]([O-])cc2Cl)c2ccc(OC(F)F)c(OCC3CC3)c2)c1`, the IC50 came to 0.028 nM.

On to `CN(C)C(=O)c1cccc(S(=O)(=O)N2CCCC[C@H]2C(=O)O[C@@H](Cc2c(Cl)c[n+]([O-])cc2Cl)c2ccc(OC(F)F)c(OCC3CC3)c2)c1` (relative stereo), for which the IC50 was 0.012 nM.

In the case of `COc1ccc(S(=O)(=O)N2CCS[C@H]2C(=O)O[C@@H](Cc2c(Cl)c[n+]([O-])cc2Cl)c2ccc(OC(F)F)c(OCC3CC3)c2)cc1OC` (relative stereo), the concentration for half-maximal inhibition (IC50) was found to be 0.057 nM.

The nature of the next data set: Metabolic stability in human plasma assessed as compound remaining at 1 uM measured after 60 mins in presence of NADPH by LC-MS/MS analysis. The conditions noted are these: read-out: Stability. Type of data set: ADME, cell-free.
Consider `Cn1cnc(S(=O)(=O)N2CCS[C@H]2C(=O)O[C@@H](Cc2c(Cl)c[n+]([O-])cc2Cl)c2ccc(OC(F)F)c(OCC3CC3)c2)c1`, for which the remaining at 1 h, 1 µM amounted to 101%.

Take `CN(C)C(=O)c1cccc(S(=O)(=O)N2CCCC[C@H]2C(=O)O[C@@H](Cc2c(Cl)c[n+]([O-])cc2Cl)c2ccc(OC(F)F)c(OCC3CC3)c2)c1` (relative stereo): the remaining at 1 h, 1 µM is 104%.

`COc1ccc(S(=O)(=O)N2CCS[C@H]2C(=O)O[C@@H](Cc2c(Cl)c[n+]([O-])cc2Cl)c2ccc(OC(F)F)c(OCC3CC3)c2)cc1OC` (relative stereo): the remaining at 1 h, 1 µM turned out to be 101%.

A short description of the next data set: Metabolic stability in human lung S9 fraction assessed as compound remaining at 1 uM measured after 60 mins in presence of NADPH by LC-MS/MS analysis. Type of data set: ADME. As to conditions: read-out: Stability.
Regarding `Cn1cnc(S(=O)(=O)N2CCS[C@H]2C(=O)O[C@@H](Cc2c(Cl)c[n+]([O-])cc2Cl)c2ccc(OC(F)F)c(OCC3CC3)c2)c1`, the remaining at 1 h, 1 µM stood at 77.7%.

In the case of `CN(C)C(=O)c1cccc(S(=O)(=O)N2CCCC[C@H]2C(=O)O[C@@H](Cc2c(Cl)c[n+]([O-])cc2Cl)c2ccc(OC(F)F)c(OCC3CC3)c2)c1` (relative stereo), the remaining at 1 h, 1 µM stood at 72.5%.

As to `COc1ccc(S(=O)(=O)N2CCS[C@H]2C(=O)O[C@@H](Cc2c(Cl)c[n+]([O-])cc2Cl)c2ccc(OC(F)F)c(OCC3CC3)c2)cc1OC` (relative stereo), the remaining at 1 h, 1 µM was found to be 50.7%.

A short description of another data set: Inhibition of PDE4 in human U937 cell lysates assessed as residual cAMP after 2.5 mins by LANCE assay.
Settings: not given
On to `O=C(O[C@@H](Cc1c(Cl)c[n+]([O-])cc1Cl)c1ccc(OC(F)F)c(OCC2CC2)c1)[C@@H]1SCCN1S(=O)(=O)c1cccnc1` (relative stereo), for which the 50% inhibitory concentration (IC50) amounted to 0.061 nM.

As to `Cn1cnc(S(=O)(=O)N2CCS[C@H]2C(=O)O[C@@H](Cc2c(Cl)c[n+]([O-])cc2Cl)c2ccc(OC(F)F)c(OCC3CC3)c2)c1`, the IC50 is 0.02 nM.

As for `CN(C)C(=O)c1cccc(S(=O)(=O)N2CCCC[C@H]2C(=O)O[C@@H](Cc2c(Cl)c[n+]([O-])cc2Cl)c2ccc(OC(F)F)c(OCC3CC3)c2)c1` (relative stereo), the half-inhibitory concentration (IC50) came to 0.056 nM.

For `COc1ccc(S(=O)(=O)N2CCS[C@H]2C(=O)O[C@@H](Cc2c(Cl)c[n+]([O-])cc2Cl)c2ccc(OC(F)F)c(OCC3CC3)c2)cc1OC` (relative stereo), the half-inhibitory concentration (IC50) stood at 0.041 nM.
